Drawing on ChEMBL document CHEMBL1129741, “Synthesis and hypolipidemic activities of novel 2-[4-[diethoxyphosphoryl)methyl]phenyl]quinazolines and 4(3H)-quinazolinones” (J Med Chem, 1996), this text covers Change and logP for 34 molecules.

Data set [1] relates to Rattus norvegicus. Briefly: Effect on change in total cholesterol (TC) in triton-induced hyperlipidemic rats after peroral administration of 100 mg/kg. Type of data set: functional. Conditions: route oral.
Data set [2] can be described thus: Partition coefficient (logP) (HPLC). Type of data set: physicochemical. Particulars: octanol/water. The gist of the method:
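Apparent log P* was estimated from reverse-phase HPLC retention time against methyl, ethyl, n-propyl, n-butyl and n-hexyl benzoate standards. Column was C18 at 40 °C with mobile phase CH3OH/0.05 M […] pH 7.4 at 1.0 mL/min, and detection was UV at 230 nm.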

For data set [3], the system named is Rattus norvegicus. Nature of the data set: Effect on change in plasma triglycerides (TG) in triton-induced hyperlipidemic rats after peroral administration of 100 mg/kg. Conditions: route oral. Type of data set: functional.
Data set [4] deals with Rattus norvegicus. Nature of the data set: Effect on change in plasma triglycerides (TG) in triton-induced hyperlipidemic rats after po administration of 10 mg/kg. Type of data set: functional.
Data set [5] deals with Rattus norvegicus. Nature of the data set: Effect on change in total cholesterol (TC) in triton-induced hyperlipidemic rats after po administration of 10 mg/kg. Type of data set: functional.

Bounds are passed on as bounds.

As a reminder, the logP is the decadic logarithm of the partition coefficient of the neutral form, usually between octanol and water. High values mean a more lipophilic compound, low ones a more hydrophilic compound.

With `COc1cc2nc(-c3ccc(CP(=O)(OC(C)C)OC(C)C)cc3)nc(O)c2cc1OC`, the results for the Change in the data set with Rattus norvegicus [1] and in the data set on Rattus norvegicus [3] were below -35% and -32%, respectively. The logP in data set [2] was determined as 4.38.

As to `COc1cc2nc(-c3ccc(CP(=O)(OC)OC)cc3)nc(O)c2cc1OC`, the Change in the data set with Rattus norvegicus [1] is recorded as -18%; in the data set with Rattus norvegicus [3], -11%. Further, in data set [2], the logP was 2.6.

Take `CCOP(=O)(Cc1ccc(-c2nc(OC)c3c(F)cccc3n2)cc1)OCC`: the Change is recorded as -25% in the data set on Rattus norvegicus [1] and -28% in the data set with Rattus norvegicus [3]. Besides, in data set [2], the logP amounted to 5.13.

Turning to `CCOP(=O)(Cc1ccc(-c2nc(OC)c3cc(Br)ccc3n2)cc1)OCC`, the figures for the Change in the data set with Rattus norvegicus [1] and with Rattus norvegicus [3] were 1% and 2%, respectively. This molecule also came in with a logP in data set [2] of 6.37.

`CCOP(=O)(Cc1ccc(-c2nc3cccc(F)c3c(=O)n2C)cc1)OCC`: the results for the Change in the data set on Rattus norvegicus [1] and with Rattus norvegicus [3] were below -15% and -12%, respectively. This molecule gave a logP in data set [2] of 3.18.

Consider `CCOP(=O)(Cc1ccc(-c2nc3cc(OC)c(OC)cc3c(=O)n2Cc2ccccc2)cc1)OCC`, for which the Change in the data set with Rattus norvegicus [1] was below -60%; in the data set on Rattus norvegicus [4] it was below -30%; in the data set on Rattus norvegicus [5], below -15%; in the data set on Rattus norvegicus [3], below -85%. In addition, the logP in data set [2] stood at 4.49.

As for `CCOP(=O)(Cc1ccc(-c2nc3ccc(Br)cc3c(=O)n2Cc2ccc(Br)cc2F)cc1)OCC`, the Change in the data set with Rattus norvegicus [1] is given as -1%; in the data set with Rattus norvegicus [3] it was -16%.

With `CCOP(=O)(Cc1ccc(-c2nc3ccc(Br)cc3c(=O)n2CC)cc1)OCC`, the figures for the Change with Rattus norvegicus [1] and with Rattus norvegicus [3] were below -29% and below -42%, respectively.

Regarding `CCOP(=O)(Cc1ccc(-c2nc3ccccc3c(=O)n2C)cc1)OCC`, the Change was 38% in the data set on Rattus norvegicus [1] and below 31% in the data set on Rattus norvegicus [3]. Besides, the lipophilicity (logP) in data set [2] was 3.29.

Regarding `CCOP(=O)(Cc1ccc(-c2nc(OCc3ccccc3)c3cc(OC)c(OC)cc3n2)cc1)OCC`, the Change was below -21% in the data set on Rattus norvegicus [1] and below -40% with Rattus norvegicus [3].

As to `CCOP(=O)(Cc1ccc(-c2nc3ccc(Br)cc3c(=O)n2C)cc1)OCC`, the figures for the Change with Rattus norvegicus [1] and with Rattus norvegicus [3] were below -16% and below -35%, respectively. This molecule also gave a logP in data set [2] of 4.09.

On to `CCOP(=O)(Cc1ccc(-c2nc(OCC(=O)O)c3cc(Br)ccc3n2)cc1)OCC`, for which the Change was -14% in the data set on Rattus norvegicus [1] and -2% in the data set on Rattus norvegicus [3].

As for `CCOP(=O)(Cc1ccc(-c2nc(O)c3c(F)cccc3n2)cc1)OCC`, the Change in the data set with Rattus norvegicus [1] and with Rattus norvegicus [3] was -8% throughout. The logP in data set [2] was 3.13.

`CCOP(=O)(Cc1ccc(-c2nc(OC)c3ccccc3n2)cc1)OCC`: the Change with Rattus norvegicus [1] is 56%; with Rattus norvegicus [3] it was -5%. In data set [2], this molecule returned a logP of 5.26.

Regarding `CCOP(=O)(Cc1ccc(-c2nc(O)c3cc(OC)c(OC)cc3n2)cc1)OCC`, the Change in the data set on Rattus norvegicus [1] is recorded as below -22%; with Rattus norvegicus [3], -37%. The lipophilicity (logP) in data set [2] was 3.36.

With `C=CCOc1nc(-c2ccc(CP(=O)(OCC)OCC)cc2)nc2cc(OC)c(OC)cc12`, the Change is recorded as below -35% with Rattus norvegicus [1] and below -71% with Rattus norvegicus [3].

Take `CCOc1nc(-c2ccc(CP(=O)(OCC)OCC)cc2)nc2ccc(Br)cc12`: the values for the Change with Rattus norvegicus [1] and with Rattus norvegicus [3] were -14% and below -29%, respectively. The logP in data set [2] amounted to 7.01.

For the molecule `COc1cc2nc(-c3ccc(CP(=O)(OC(C)C)OC(C)C)cc3)nc(OC)c2cc1OC`, the Change in the data set on Rattus norvegicus [1] was below -60%; in the data set with Rattus norvegicus [3], below -81%. The logP in data set [2] amounted to 5.53.

For the molecule `C=CCn1c(-c2ccc(CP(=O)(OCC)OCC)cc2)nc2ccc(Br)cc2c1=O`, the Change is below -25% with Rattus norvegicus [1] and below -43% in the data set with Rattus norvegicus [3].

Consider `COc1cc2nc(-c3ccc(CP(=O)(OC)OC)cc3)nc(OC)c2cc1OC`, for which the Change with Rattus norvegicus [1] is listed as below -48%; in the data set with Rattus norvegicus [3], below -52%. In addition, in data set [2], the logP is 3.75.

For the molecule `COc1nc(-c2ccc(CP(=O)(OC)OC)cc2)nc2ccc(Br)cc12`, the Change with Rattus norvegicus [1] and in the data set on Rattus norvegicus [3] was -9% throughout. In addition, the logP in data set [2] stood at 5.61.

In data set [2], `CCOP(=O)(Cc1ccc(-c2nc(O)c3ccccc3n2)cc1)OCC` yielded a logP of 2.55.

For the molecule `CCOP(=O)(Cc1ccc(-c2nc3ccc(Br)cc3c(=O)n2Cc2ccccc2)cc1)OCC`, the Change with Rattus norvegicus [1] was below -34%; in the data set with Rattus norvegicus [3], below -54%. The molecule also displayed a logP in data set [2] of 5.17.

`CCOP(=O)(Cc1ccc(-c2nc3ccc(Br)cc3c(=O)n2CC(=O)O)cc1)OCC`: the Change turned out to be 5% in the data set on Rattus norvegicus [1] and 13% in the data set on Rattus norvegicus [3].

As for `COc1cc2nc(-c3ccc(CP(=O)(OC(C)C)OC(C)C)cc3)n(C)c(=O)c2cc1OC`, the Change is on record as below -58% in the data set on Rattus norvegicus [1], -8% with Rattus norvegicus [4], -4% in the data set on Rattus norvegicus [5] and below -81% in the data set with Rattus norvegicus [3]. In data set [2], this molecule came in with a logP of 4.2.

As for `CCOP(=O)(Cc1ccc(-c2nc(Oc3ccccc3)c3cc(Br)ccc3n2)cc1)OCC`, the Change in the data set on Rattus norvegicus [1] is on record as 4%; with Rattus norvegicus [3], below 16%. Further, the logP in data set [2] is 7.67.

Turning to `COc1cc2nc(-c3ccc(CP(=O)(OC)OC)cc3)n(C)c(=O)c2cc1OC`, the Change with Rattus norvegicus [1] was below -27%; in the data set on Rattus norvegicus [3], below -41%. The molecule further registered a logP in data set [2] of 2.65.

For `CCOP(=O)(Cc1ccc(C(=O)Nc2ccc(Br)cc2C#N)cc1)OCC` [IBROLIPIM], the Change with Rattus norvegicus [1] is below -69%; in the data set on Rattus norvegicus [4] it was -54%; in the data set on Rattus norvegicus [5], -27%; in the data set on Rattus norvegicus [3] it was below -85%. In data set [2], this molecule came in with a log partition coefficient (logP) of 3.21.

Consider `CC(C)OP(=O)(Cc1ccc(-c2nc3ccc(Br)cc3c(=O)n2C)cc1)OC(C)C`, for which the Change is recorded as -11% in the data set with Rattus norvegicus [1] and below -37% with Rattus norvegicus [3]. In data set [2], this molecule gave a logP of 4.88.

Take `CCOP(=O)(Cc1ccc(-c2nc3cc(OC)c(OC)cc3c(=O)n2C)cc1)OCC`: the Change with Rattus norvegicus [1] is below -51%; in the data set with Rattus norvegicus [4], -21%; in the data set with Rattus norvegicus [5], -11%; with Rattus norvegicus [3] it was below -86%. The molecule further yielded a logP in data set [2] of 3.41.

For `CCOP(=O)(Cc1ccc(-c2nc(OC)c3cc(OC)c(OC)cc3n2)cc1)OCC`, the figures for the Change in the data set with Rattus norvegicus [1] and with Rattus norvegicus [3] were below -60% and below -86%, respectively. For the same molecule, the logP in data set [2] was found to be 4.51.

For `C=CCn1c(-c2ccc(CP(=O)(OCC)OCC)cc2)nc2cc(OC)c(OC)cc2c1=O`, the Change is reported as below -61% with Rattus norvegicus [4] and below -41% in the data set on Rattus norvegicus [5].

Consider `CCOP(=O)(Cc1ccc(-c2nc(OCc3ccc(Br)cc3F)c3cc(Br)ccc3n2)cc1)OCC`, for which the values for the Change in the data set on Rattus norvegicus [1] and in the data set with Rattus norvegicus [3] were below -12% and -4%, respectively.

For the molecule `C=CCOc1nc(-c2ccc(CP(=O)(OCC)OCC)cc2)nc2ccc(Br)cc12`, the Change in the data set with Rattus norvegicus [1] is -2%; in the data set on Rattus norvegicus [3], -18%.
